Tests used:
[1] = target: T1, Proteasome subunit beta type-10 (Homo sapiens, UniProt P40306); assay: Inhibition of 20S immunoproteasome beta 2 (unknown origin) by cell based ABPP assay
T1 sequence (P40306 whole entry): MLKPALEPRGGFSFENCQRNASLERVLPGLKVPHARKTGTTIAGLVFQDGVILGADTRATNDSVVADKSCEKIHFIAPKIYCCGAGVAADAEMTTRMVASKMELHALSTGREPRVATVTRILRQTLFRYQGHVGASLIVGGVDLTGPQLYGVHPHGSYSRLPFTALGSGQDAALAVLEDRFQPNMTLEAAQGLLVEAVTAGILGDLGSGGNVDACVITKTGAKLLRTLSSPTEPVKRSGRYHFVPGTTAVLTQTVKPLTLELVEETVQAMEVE
How it was run: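 Living RPMI-8226 cells, (5–8) ×10^5 cells/mL, exposed to inhibitor 1 h at 37 °C, washed, lysed in digitonin buffer 1 h on ice; residual activity labelled with cocktail ABPs, SDS-PAGE in-gel fluorescence, bands divided by mock, Coomassie staining to correct loading. IC50 from mean of three independent experiments.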

[2] = species on record: Homo sapiens; assay: Selectivity ratio of IC50 for 20S immunoproteasome beta 2 (unknown origin) to IC50 for 20S constitutive proteasome beta 2 trypsin-like activity (unknown origin)
[3] = target: T2, Proteasome Macropain subunit MB1 (Homo sapiens, UniProt P28074); assay: Inhibition of 20S constitutive proteasome beta 5 chymotrypsin-like activity in human Raji cell lysates after 1 hr by competitive ABPP assay; assay type: subcellular, Lysate
T2 sequence (P28074 whole entry): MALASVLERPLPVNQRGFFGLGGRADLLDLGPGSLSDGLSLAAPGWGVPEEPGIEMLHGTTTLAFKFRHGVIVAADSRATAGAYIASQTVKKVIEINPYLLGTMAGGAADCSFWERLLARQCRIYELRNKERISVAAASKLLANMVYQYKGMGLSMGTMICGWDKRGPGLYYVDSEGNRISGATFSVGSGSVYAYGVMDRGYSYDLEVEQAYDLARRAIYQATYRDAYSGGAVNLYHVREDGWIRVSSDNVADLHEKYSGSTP

[4] = target: T3, Proteasome subunit beta type-9 (Homo sapiens, UniProt P28065); assay: Inhibition of 20S immunoproteasome beta 1 in human Raji cell lysates after 1 hr by competitive ABPP assay; assay type: subcellular, Lysate
T3 sequence (P28065 whole entry): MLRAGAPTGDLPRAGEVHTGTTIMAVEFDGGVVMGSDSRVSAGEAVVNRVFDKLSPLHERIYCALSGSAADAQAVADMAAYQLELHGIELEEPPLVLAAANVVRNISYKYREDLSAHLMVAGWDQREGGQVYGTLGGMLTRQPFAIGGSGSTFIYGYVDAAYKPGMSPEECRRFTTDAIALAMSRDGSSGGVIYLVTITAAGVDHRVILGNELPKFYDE
How it was run: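 Raji cells were sonicated in 3 volumes of Tris pH 7.5 lysis buffer containing DTT, MgCl₂, sucrose, 2 mM ATP and 0.05% digitonin. Lysate (5 μg protein, in buffer with 2 mM ATP and glycerol) was preincubated with inhibitor for 1 h at 37 °C, then with a cocktail of three fluorescent ABPs for 1 h. […] In-gel fluorescence densitometry was normalized to mock. IC50 came from the mean of three experiments.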

[5] = target: T4, Proteasome subunit beta type-6 (Homo sapiens, UniProt P28072); assay: Inhibition of 20S constitutive proteasome beta 1 caspase-like activity in human Raji cell lysates after 1 hr by competitive ABPP assay; assay type: subcellular, Lysate
T4 sequence (P28072 whole entry): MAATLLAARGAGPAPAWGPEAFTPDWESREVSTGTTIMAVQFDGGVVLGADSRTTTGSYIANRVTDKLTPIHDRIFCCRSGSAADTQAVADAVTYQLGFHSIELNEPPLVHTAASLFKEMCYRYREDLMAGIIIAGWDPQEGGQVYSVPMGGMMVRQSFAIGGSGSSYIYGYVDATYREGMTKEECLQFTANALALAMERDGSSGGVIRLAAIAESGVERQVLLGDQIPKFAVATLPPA
How it was run: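 Raji cells were sonicated in 3 volumes of Tris pH 7.5 lysis buffer containing DTT, MgCl₂, sucrose, 2 mM ATP and 0.05% digitonin. Lysate (5 μg protein, in buffer with 2 mM ATP and glycerol) was preincubated with inhibitor for 1 h at 37 °C, then with a cocktail of three fluorescent ABPs for 1 h. In-gel fluorescence densitometry was normalized to mock. IC50 came from the mean of three experiments.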

[6] = target: T5, Proteasome subunit beta type-8 (Homo sapiens, UniProt P28062); assay: Inhibition of 20S immunoproteasome beta 5 in human Raji cell lysates after 1 hr by competitive ABPP assay; assay type: subcellular, Lysate
T5 sequence (P28062 whole entry): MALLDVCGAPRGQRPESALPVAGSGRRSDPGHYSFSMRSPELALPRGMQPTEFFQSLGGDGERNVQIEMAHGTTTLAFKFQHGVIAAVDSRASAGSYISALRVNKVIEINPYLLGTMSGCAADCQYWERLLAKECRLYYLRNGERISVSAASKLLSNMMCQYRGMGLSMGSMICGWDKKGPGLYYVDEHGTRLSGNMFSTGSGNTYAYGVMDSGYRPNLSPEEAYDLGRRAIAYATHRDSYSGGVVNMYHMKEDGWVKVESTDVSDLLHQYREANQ

Structure (SMILES) | IC50 [1] | Ratio IC50 [2] | IC50 [3] | IC50 [4] | IC50 [5] | IC50 [6]
CC(C)C[C@H](NC(=O)[C@H](Cc1ccccc1)N=[N+]=[N-])C(=O)N[C@@H](CC(F)(F)F)C(=O)N[C@H](/C=C/S(C)(=O)=O)Cc1ccc(CN)cc1 | 0.13 µM | 6 |  |  |  | 
Cc1ncc(C(=O)N[C@@H](CC(C)C)C(=O)N[C@@H](CC2CCC(C)CC2)C(=O)N[C@H](/C=C/S(C)(=O)=O)Cc2ccc(CN)cc2)s1 (some centres not stated) | 0.2 µM | 7 |  |  |  | 
COc1ccc(C[C@H](NC(=O)[C@H](C)NC(=O)CN2CCOCC2)C(=O)N[C@@H](CCC2CCCCC2)C(=O)[C@@]2(C)CO2)cc1 |  |  | 5 µM | > 100 µM | > 100 µM | 
CC(C)C[C@H](NC(=O)c1cnccn1)C(=O)N[C@@H](C)C(=O)N[C@H](/C=C/S(C)(=O)=O)Cc1ccc(CN)cc1 | 1.35 µM | 6 |  |  |  | 
Cc1ncc(C(=O)N[C@@H](CC2CCCC3CCCCC32)C(=O)N[C@@H](CC(C)C)C(=O)N[C@H](/C=C/S(C)(=O)=O)Cc2ccc(CN)cc2)s1 (some centres not stated) | 48 µM | 21 |  |  |  | 
COc1ccc(C[C@H](NC(=O)[C@H](C)NC(=O)CN2CCOCC2)C(=O)N[C@@H](CC2CCCC3CCCCC32)C(=O)[C@@]2(C)CO2)cc1 (some centres not stated) |  |  | > 100 µM | > 100 µM | > 100 µM | > 100 µM
Cc1ncc(C(=O)N[C@@H](CC2CCC(C)CC2)C(=O)N[C@@H](CC(C)C)C(=O)N[C@H](/C=C/S(C)(=O)=O)Cc2ccc(CN)cc2)s1 (some centres not stated) | 0.325 µM | 0.8 |  |  |  | 
Cc1ncc(C(=O)N[C@@H](CC(C)C)C(=O)N[C@@H](CC2CCCCC2)C(=O)N[C@H](/C=C/S(C)(=O)=O)Cc2ccc(CN)cc2)s1 | 0.26 µM | 7 |  |  |  | 
COc1ccc(C[C@H](NC(=O)[C@H](C)NC(=O)CN2CCOCC2)C(=O)N[C@@H](C[C@H]2CCCC3CCCCC32)C(=O)[C@@]2(C)CO2)cc1 (some centres not stated) |  |  | > 100 µM | > 100 µM | > 100 µM | > 100 µM
CC(C)[C@H](NC(=O)[C@H](Cc1ccc(CN)cc1)NC(=O)[C@H](Cc1ccccc1)N=[N+]=[N-])C(=O)N[C@@H](CC1CC2CCC1C2)C(=O)[C@@]1(C)CO1 (some centres not stated) |  | 2.7 |  |  |  | 
COC[C@H](NC(=O)[C@H](CC(C)C)NC(=O)[C@H](Cc1ccccc1)N=[N+]=[N-])C(=O)N[C@H](/C=C/S(C)(=O)=O)Cc1ccc(CN)cc1 | 0.2 µM | 25 |  |  |  | 
Cc1ncc(C(=O)N[C@@H](CC2CCC(C3CCCCC3)CC2)C(=O)N[C@@H](CC(C)C)C(=O)N[C@H](/C=C/S(C)(=O)=O)Cc2ccc(CN)cc2)s1 (some centres not stated) | > 10 µM | > 3 |  |  |  | 
Cc1ncc(C(=O)N[C@@H](CC(C)C)C(=O)N[C@@H](CC(C)C)C(=O)N[C@H](/C=C/S(C)(=O)=O)Cc2ccc(CN)cc2)s1 | 0.7 µM | 10 |  |  |  | 
Cc1ncc(C(=O)N[C@@H](CC(C)C)C(=O)N[C@@H](CC2CCC(C3CCCCC3)CC2)C(=O)N[C@H](/C=C/S(C)(=O)=O)Cc2ccc(CN)cc2)s1 (some centres not stated) | 0.045 µM | 3 |  |  |  | 
Cc1ncc(C(=O)N[C@@H](CC2CCCCC2)C(=O)N[C@@H](CC2CCCCC2)C(=O)N[C@H](/C=C/S(C)(=O)=O)Cc2ccc(CN)cc2)s1 | 0.42 µM | 11 |  |  |  | 
COC1CCC(C[C@H](NC(=O)[C@H](CC(C)C)NC(=O)c2cnc(C)s2)C(=O)N[C@H](/C=C/S(C)(=O)=O)Cc2ccc(CN)cc2)CC1 (some centres not stated) | 0.36 µM | 8 |  |  |  | 
COc1ccc(C[C@H](NC(=O)[C@H](C)NC(=O)CN2CCOCC2)C(=O)N[C@@H](C[C@H]2CCCc3ccccc32)C(=O)[C@@]2(C)CO2)cc1 |  |  | > 100 µM | > 100 µM | > 100 µM | > 100 µM

Structure (SMILES) | IC50 [1] | Ratio IC50 [2] | IC50 [3] | IC50 [4] | IC50 [5] | IC50 [6]
Cc1ncc(C(=O)N[C@@H](CC(C)C)C(=O)N[C@@H](CC2CCC3CCCCC3C2)C(=O)N[C@H](/C=C/S(C)(=O)=O)Cc2ccc(CN)cc2)s1 (some centres not stated) | 0.17 µM | 10 |  |  |  | 
CC(C)[C@H](NC(=O)[C@H](Cc1ccc(CN)cc1)NC(=O)[C@H](Cc1ccccc1)N=[N+]=[N-])C(=O)N[C@@H](CC1CCC(C2CCCCC2)CC1)C(=O)[C@@]1(C)CO1 (some centres not stated) |  | 1.6 |  |  |  | 
Cc1ncc(C(=O)N[C@@H](CC(C)C)C(=O)N[C@@H](CC2CCCC3CCCCC32)C(=O)N[C@H](/C=C/S(C)(=O)=O)Cc2ccc(CN)cc2)s1 (some centres not stated) | 0.175 µM | 4 |  |  |  | 
COc1ccc(C[C@H](NC(=O)[C@H](C)NC(=O)CN2CCOCC2)C(=O)N[C@@H](C[C@@H]2CCCc3ccccc32)C(=O)[C@@]2(C)CO2)cc1 |  |  | > 100 µM | > 100 µM | > 100 µM | > 100 µM
Cc1ncc(C(=O)N[C@@H](CC2CCC3CCCCC3C2)C(=O)N[C@@H](CC(C)C)C(=O)N[C@H](/C=C/S(C)(=O)=O)Cc2ccc(CN)cc2)s1 (some centres not stated) | 4.1 µM | 8 |  |  |  | 
Cc1ncc(C(=O)N[C@H](C(=O)N[C@@H](CC(C)C)C(=O)N[C@H](/C=C/S(C)(=O)=O)Cc2ccc(CN)cc2)C2CCCCC2)s1 | 0.061 µM | 1 |  |  |  | 
CC(C)[C@H](NC(=O)[C@H](Cc1ccc(CN)cc1)NC(=O)[C@H](Cc1ccccc1)N=[N+]=[N-])C(=O)N[C@H](C(=O)[C@@]1(C)CO1)C1CCCCC1 |  | 1 |  |  |  | 
CC(C)C[C@H](NC(=O)c1cc(Cl)ccc1Cl)C(=O)N[C@@H](CC(C)C)C(=O)N[C@H](/C=C/S(C)(=O)=O)Cc1ccc(CN)cc1 | 0.35 µM | 5 |  |  |  | 
COc1ccc(C[C@H](NC(=O)[C@H](C)NC(=O)CN2CCOCC2)C(=O)N[C@@H](C[C@H]2CCC[C@@H]3CCCC[C@@H]32)C(=O)[C@@]2(C)CO2)cc1 |  |  | > 100 µM | > 100 µM | > 100 µM | > 100 µM
CC(C)C[C@H](NC(=O)c1ccc(-c2ccccc2)nc1)C(=O)N[C@@H](CC(C)C)C(=O)N[C@H](/C=C/S(C)(=O)=O)Cc1ccc(CN)cc1 | 0.023 µM | 0.8 |  |  |  | 
CC1CCC(C[C@H](NC(=O)[C@@H](NC(=O)[C@H](Cc2ccc(CN)cc2)NC(=O)[C@H](Cc2ccccc2)N=[N+]=[N-])C(C)C)C(=O)[C@@]2(C)CO2)CC1 (some centres not stated) |  | 1 |  |  |  | 
CC(C)C[C@H](NC(=O)[C@H](CC(C)C)NC(=O)[C@H](Cc1ccccc1)NC(=O)CN=[N+]=[N-])C(=O)N[C@H](/C=C/S(C)(=O)=O)Cc1ccc(CN)cc1 | 0.022 µM | 0.6 |  |  |  | 
CC(C)C[C@H](NC(=O)CN1CCOCC1)C(=O)N[C@@H](CC(C)C)C(=O)N[C@H](/C=C/S(C)(=O)=O)Cc1ccc(CN)cc1 | 0.047 µM | 1 |  |  |  | 
Cc1ncc(C(=O)N[C@@H](CC(C)C)C(=O)N[C@@H](CCC2CCCCC2)C(=O)N[C@H](/C=C/S(C)(=O)=O)Cc2ccc(CN)cc2)s1 | 0.28 µM | 25 |  |  |  | 
CC(C)C[C@H](NC(=O)[C@H](Cc1ccccc1)N=[N+]=[N-])C(=O)N[C@@H](CC(C)(C)F)C(=O)N[C@H](/C=C/S(C)(=O)=O)Cc1ccc(CN)cc1 | 0.047 µM | 3 |  |  |  | 
CC(C)[C@H](NC(=O)[C@H](Cc1ccc(CN)cc1)NC(=O)[C@H](Cc1ccccc1)N=[N+]=[N-])C(=O)N[C@@H](CC1CCC2CCCCC2C1)C(=O)[C@@]1(C)CO1 (some centres not stated) |  | 1 |  |  |  | 

From ChEMBL document CHEMBL4368918, “Structure-Based Design of Inhibitors Selective for Human Proteasome β2c or β2i Subunits” (J Med Chem, 2019)
